Experimental data collected from several papers.
Compare with care: the assays were run in different laboratories.

Structure (SMILES)	target or system	assay	system	setting	endpoint	value
O=C(NCc1cn(Cc2ccc(Cl)cc2)nn1)Nc1ccc(Cl)cc1	L02	cell growth or viability, CCK-8	–	50 µM, 72 h	viability	127%
COc1ccc2c(c1)CN(C(=O)CCN1CCC(Cc3ccccc3)CC1)CC[S@@+]2[O-]	–	–	male human, plasma	intravenous, 0.4 mg/kg, healthy volunteers	Cmax	1080 ng/mL
O=C(COc1ccc(Cl)cc1)NC12CC(c3nnc([C@H]4C[C@@H](OC(F)(F)F)C4)o3)(C1)C2	–	–	human, plasma	oral, 100 mg, single dose, fasted, healthy volunteers	Cmax	1180 nM
O=C(Nc1ccc(Cl)cc1)Nc1ccc(-c2cn(Cc3cccc(Cl)c3)nn2)cc1	L02	cell growth or viability, CCK-8	–	50 µM, 72 h	viability	92.6%
COc1ccc(NC(=O)Nc2cccc(-c3cn(Cc4cccc(Cl)c4)nn3)c2)cc1	L02	cell growth or viability, CCK-8	–	50 µM, 72 h	viability	123%
O=C(Nc1ccc(-c2cn(Cc3ccc(Br)cc3)nn2)cc1)Nc1ccccc1Br	L02	cell growth or viability, CCK-8	–	50 µM, 72 h	viability	104%
COc1ccc(NC(=O)NCc2cn(Cc3ccc(Cl)cc3)nn2)cc1	L02	cell growth or viability, CCK-8	–	50 µM, 72 h	viability	121%
CC(C)n1c(C2CCNCC2)nc2c([N+](=O)[O-])c(Br)c(Br)cc21	–	–	human, plasma	oral, 150 mg, patients	Cmax	249 ng/mL
COc1ccc(NC(=O)NCc2cn(Cc3ccc(Br)cc3)nn2)cc1	L02	cell growth or viability, CCK-8	–	50 µM, 72 h	viability	119%
COc1ccc(-c2c(Nc3ccccn3)[nH]c3c(C4=CCCCC4)c(-c4ccccc4)nn3c2=O)cc1	–	–	human, plasma	oral, 200 mg twice daily, multiple doses, patients	Cmax	13600 ng/mL
COc1ccc(NC(=O)NCc2cn(Cc3ccccc3C)nn2)cc1	L02	cell growth or viability, CCK-8	–	50 µM, 72 h	viability	124%
CCONC(=O)N1CCC[C@H](C(=O)NCc2nc(-c3ccc(C#N)cc3)cs2)C1	–	–	Caco-2	–	efflux ratio	6.9
